Tested on: Mycobacterium tuberculosis
Assay: (§1) Uncompetitive inhibition of Mycobacterium tuberculosis IMPDH deltaCBS mutant assessed as reduction in NADH production preincubated for 5 mins followed by substrate IMP addition at increasing concentration measured for 32 mins in presence of constant concentration of NAD+ by Lineweaver-Burk plot analysis

| SMILES | alphaKi [µM] |
| --- | --- |
| COc1ccc(OC(C)C(=O)Nc2ccc(I)cc2)cc1 (stereo unspecified) | 0.86 |

Tested on: Mycobacterium tuberculosis
Assay: Uncompetitive inhibition of Mycobacterium tuberculosis IMPDH deltaCBS mutant expressed in Escherichia coli BL21(DE3) in presence of IMP and NAD+
In short: (§2)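 Enzyme was Mth IMPDH ΔCBS expressed in E. coli BL21(DE3) at 18°C with 500 µM IPTG, then Ni-IMAC purified, TEV-cleaved and run on gel filtration; assay buffer and 37°C conditions as in the activity assay. […] Initial rates were fit to uncompetitive or mixed inhibition equations, and the pattern was read from Lineweaver-Burk plots.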

| SMILES | alphaKi [µM] |
| --- | --- |
| COc1c(C)c2c(c(O)c1C/C=C(\C)Cn1cc(COC[C@H]3O[C@@H](n4cnc5c(N)ncnc54)[C@H](O)[C@@H]3O)nn1)C(=O)OC2 | 1 |
| C=C(C)c1cccc(C(C)(C)NC(=O)Nc2ccc(Cl)c(C(=O)N(C)C)c2)c1 | 0.009 |

Tested on: Mycobacterium tuberculosis
Assay: Inhibition of Mycobacterium tuberculosis IMPDH deltaCBS mutant assessed as reduction in NADH production at 1 mM using IMP as substrate preincubated for 5 mins followed by substrate addition measured for 32 mins in presence of NAD+

| SMILES | inhibition [%] |
| --- | --- |
| CC1(C)Cc2cccc(CO)c2O1 | 99 |
| N#Cc1c[nH]c2ccccc12 | 51 |
| Clc1ccc(-c2cnc[nH]2)cc1 | 59 |
| OCc1ccc2sccc2c1 | 53 |
| CC(=O)Nc1cc(C)ccc1O | 79 |
| Nc1n[nH]c(-c2ccccc2)c1Br | 53 |
| Brc1ccc(-c2c[nH]cn2)cc1 | 65 |
| COc1ccc2ccc(O)cc2c1 | 66 |
| Oc1ccc2ccccc2c1 | 57 |
| Nc1[nH]ncc1-c1cccc(Br)c1 | 50 |
| O=C(O)c1cc2cccc(O)c2cc1O | 98 |
| Oc1cccc2ccccc12 | 68 |
| O=C(O)c1ccccc1-n1cccc1 | 72 |
| Nc1ccc(-n2ccnc2)cc1 | 64 |
| Cc1ccc(-c2nc(C(=O)O)cs2)cc1 | 88 |
| O=C(O)c1cc2sccc2s1 | 86 |
| Oc1ccc2ccc(O)cc2c1 | 77 |

Tested on: Mycobacterium tuberculosis
Assay: as §1, with “Mixed-type” for “Uncompetitive”

| SMILES | alphaKi [µM] |
| --- | --- |
| Cc1ccc(-c2nc(C(=O)O)cs2)cc1 | 398 |

Tested on: Mycobacterium tuberculosis
Assay: Uncompetitive inhibition of Mycobacterium tuberculosis IMPDH deltaCBS mutant
In short: as §2

| SMILES | alphaKi [µM] |
| --- | --- |
| Cc1n[nH]c(C)c1S(=O)(=O)Nc1ccc2c[nH]nc2c1 | 0.22 |
| O=C(C1CCCCC1)N1CCN(S(=O)(=O)c2ccc3cnccc3c2)CC1 | 0.12 |

Tested on: Mycobacterium tuberculosis
Assay: Inhibition of Mycobacterium tuberculosis IMPDH deltaCBS mutant assessed as reduction in NADH production using IMP as substrate at 100 uM preincubated for 5 mins followed by substrate addition measured for 32 mins in presence of NAD+

| SMILES | inhibition [%] |
| --- | --- |
| O=C(CSc1nc(-c2ccc(Br)cc2)c[nH]1)Nc1ccc(I)cc1 | 30 |
| O=C(CSc1nc(-c2ccccc2)c[nH]1)Nc1ccc2occc2c1 | 36 |
| Brc1ccc(-c2c[nH]cn2)cc1 | < 5 |
| O=C(CSc1ncc(-c2ccccc2)[nH]1)Nc1ccccc1 | < 5 |
| O=C(CSc1nc(-c2ccccc2)c[nH]1)Nc1ccc(-c2c[nH]cn2)cc1 | 24 |
| O=C(O)CSc1nc(-c2ccccc2)c[nH]1 | < 5 |
| O=C(CSc1nc(-c2ccc(Br)cc2)c[nH]1)Nc1ccc2occc2c1 | 31 |
| CC(C)NC(=O)CSc1nc(-c2ccccc2)c[nH]1 | < 5 |
| O=C(NCc1ncc(-c2ccc(Br)cc2)[nH]1)Nc1ccc(-c2c[nH]cn2)cc1 | 56 |
| O=C(CSc1nc(-c2ccc(Br)cc2)c[nH]1)Nc1ccccc1 | 13 |
| O=C(CSc1nc(-c2ccc(Br)cc2)c[nH]1)Nc1ccc(-c2c[nH]cn2)cc1 | 20 |
| O=C(CSc1nc(-c2ccccc2)c[nH]1)Nc1ccc(I)cc1 | 46 |
| O=C(O)CSc1nc(-c2ccc(Br)cc2)c[nH]1 | < 5 |

Tested on: Mycobacterium tuberculosis
Assay: Inhibition of Mycobacterium tuberculosis IMPDH deltaCBS mutant assessed as reduction in NADH production using IMP as substrate at 10 uM preincubated for 5 mins followed by substrate addition measured for 32 mins in presence of NAD+

| SMILES | inhibition [%] |
| --- | --- |
| CC(Oc1ccc(-c2cn(C)cn2)cc1)C(=O)Nc1nc(-c2ccc(Br)cc2)co1 (stereo unspecified) | 83 |
| CC(Oc1ccc(-c2cn(C)cn2)cc1)C(=O)Nc1nc(-c2ccc(I)cc2)c[nH]1 (stereo unspecified) | 96 |
| CC(Oc1ccc(-c2cn(C)cn2)cc1)C(=O)Nc1nc(-c2ccc(N3CCOCC3)cc2)c[nH]1 (stereo unspecified) | 94 |
| C[C@H](Oc1ccc(-c2cn(C)cn2)cc1)C(=O)Nc1nc(-c2ccc(Br)cc2)c[nH]1 | 99 |
| CC(Oc1ccc(-c2cn(C)cn2)cc1)C(=O)Nc1nc(-c2ccc(Br)cc2)c[nH]1 (stereo unspecified) | 99 |
| CC(Oc1ccc(-c2cn(C)cn2)cc1)C(=O)Nc1ccccc1 (stereo unspecified) | 4 |
| COc1ccc(-c2c[nH]c(NC(=O)C(C)Oc3ccc(-c4cn(C)cn4)cc3)n2)cc1 (stereo unspecified) | 95 |
| CC(Oc1ccc(-c2cn(C)cn2)cc1)C(=O)Nc1nc(-c2ccccc2)c[nH]1 (stereo unspecified) | 77 |
| COc1ccc(OC(C)C(=O)Nc2ccc(I)cc2)cc1 (stereo unspecified) | 92 |
| CC(Oc1ccc(-c2cn(C)cn2)cc1)C(=O)Nc1ccc(I)cc1 (stereo unspecified) | 97 |

From ChEMBL document CHEMBL4219150, “Fragment-Based Approach to Targeting Inosine-5'-monophosphate Dehydrogenase (IMPDH) from Mycobacterium tuberculosis” (J Med Chem, 2018)
